According to article PMC6745892 (Journal of Medicinal Chemistry, 2019):

Key:
mDAGL-α = molecular target: T1, mDAGL-α (Mus musculus, UniProt Q6WQJ1); assay: Standard PNP-butyrate surrogate substrate assay; type: biochemical
T1 sequence (Q6WQJ1 1-1044): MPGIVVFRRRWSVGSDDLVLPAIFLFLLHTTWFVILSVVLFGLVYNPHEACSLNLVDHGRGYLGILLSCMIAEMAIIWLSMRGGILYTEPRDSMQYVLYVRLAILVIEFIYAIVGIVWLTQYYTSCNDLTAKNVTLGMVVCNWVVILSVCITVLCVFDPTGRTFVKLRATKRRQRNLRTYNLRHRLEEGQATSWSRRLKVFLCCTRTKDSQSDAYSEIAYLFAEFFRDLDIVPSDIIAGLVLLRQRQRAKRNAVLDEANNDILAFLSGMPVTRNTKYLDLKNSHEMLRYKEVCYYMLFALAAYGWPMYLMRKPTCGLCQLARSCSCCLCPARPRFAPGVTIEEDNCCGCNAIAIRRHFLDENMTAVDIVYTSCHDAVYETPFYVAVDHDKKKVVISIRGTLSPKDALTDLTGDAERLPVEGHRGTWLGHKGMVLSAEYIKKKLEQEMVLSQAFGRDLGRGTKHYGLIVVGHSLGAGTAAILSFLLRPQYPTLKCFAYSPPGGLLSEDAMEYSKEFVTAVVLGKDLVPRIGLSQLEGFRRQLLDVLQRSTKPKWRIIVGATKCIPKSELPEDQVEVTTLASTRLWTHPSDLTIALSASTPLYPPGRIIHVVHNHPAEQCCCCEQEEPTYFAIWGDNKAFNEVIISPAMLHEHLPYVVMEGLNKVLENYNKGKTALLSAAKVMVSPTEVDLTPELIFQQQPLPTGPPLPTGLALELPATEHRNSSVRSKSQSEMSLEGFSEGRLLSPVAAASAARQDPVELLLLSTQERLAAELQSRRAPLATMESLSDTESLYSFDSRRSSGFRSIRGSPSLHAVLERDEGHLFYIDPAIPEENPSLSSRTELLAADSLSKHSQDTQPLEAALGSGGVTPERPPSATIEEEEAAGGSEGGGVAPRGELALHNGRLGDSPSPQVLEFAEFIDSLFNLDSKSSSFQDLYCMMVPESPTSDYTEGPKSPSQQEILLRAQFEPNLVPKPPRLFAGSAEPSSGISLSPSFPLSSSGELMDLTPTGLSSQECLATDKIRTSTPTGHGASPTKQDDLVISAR
How it was run: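 Membrane fraction of HEK293T cells transiently transfected with mDAGL-α, 0.05 μg/μL final, in 50 mM Hepes pH 7.2. Inhibitor in DMSO preincubated 20 min, then PNP-butyrate added (0.3 mM final; 5% DMSO final). OD 420 nm read after 30 min at 20 °C. Data corrected for 10 μM THL background and normalized to DMSO control. N = 2, n = 2; plates kept if Z′ > 0.6.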

DAGL-α = molecular target: T2, DAGL-α (Mus musculus, UniProt Q6WQJ1); type: biochemical; settings: ratio of kinact versus KT109 and DH376
T2 sequence (Q6WQJ1 1-1044): T1 sequence (Q6WQJ1 1-1044)

potency in the standard surrogate substrate assay (in words) (mDAGL-α) | inactivation rate (kinact) times higher than for KT109 and DH376 (DAGL-α) | SMILES
low nanomolar | 2–3 times | O=C(N1CCCC[C@@H]1Cc1ccccc1)n1ncc(C(O)(c2ccc(F)cc2)c2ccc(F)cc2)n1 [Compound 1, (R)-(2-Benzylpiperidin-1-yl)(4-(bis(4-fluorophenyl)(hydroxy)methyl)-2H-1,2,3-triazol-2-yl)methanone]
low nanomolar | 2–3 times | O=C(N1CCCC[C@@H]1Cc1ccccc1)n1cc(C(O)(c2ccc(F)cc2)c2ccc(F)cc2)nn1 [Compound 2, (R)-(2-Benzylpiperidin-1-yl)(4-(bis(4-fluorophenyl)(hydroxy)methyl)-1H-1,2,3-triazol-1-yl)methanone]
